Assays:
Type in all cases: toxicity, cell-based
Fibroblast = assay: Multiplex assay against human fibroblast
Summary of the method: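 Tubulin, mitochondrial-mass and membrane-permeability phenotypes are per cents of healthy-nucleus cells. Cells were gated by CellPathfinder machine learning into Hoechst high-intensity objects or normal cells, normal cells into healthy, pyknosed or fragmented nuclei, and pyknosed cells into mitotic or apoptotic. Before that, live cells stained at seeding with Hoechst33342, BioTracker Green Microtubule Cytoskeleton Dye, MitoTracker Red and Annexin V Alexa Fluor 680 were imaged on a CQ1 microscope at 37°C and 5% CO2 after compound addition.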

HEK-293T = assay: Incucyte cell viability with HEK293T; conditions: human, 10 µM, compound concentration 10 uM; also: filed as whole numbers so only -1 and 0 and 1 occur
U2OS = assay: Incucyte cell viability with U2OS; conditions: human, 10 µM, compound concentration 10 uM; also: filed as whole numbers so only -1 and 0 and 1 occur
[1] = 12 h, 1 µM, compound concentration 1 uM, replicate 1
[2] = 12 h, 1 µM, compound concentration 1 uM, replicate 2
[3] = 12 h, 10 µM, compound concentration 10 uM, replicate 1
[4] = 12 h, 10 µM, compound concentration 10 uM, replicate 2
[5] = 24 h, 1 µM, compound concentration 1 uM, replicate 1
[6] = 24 h, 1 µM, compound concentration 1 uM, replicate 2
[7] = 24 h, 10 µM, compound concentration 10 uM, replicate 1
[8] = 24 h, 10 µM, compound concentration 10 uM, replicate 2
[9] = 48 h, 1 µM, compound concentration 1 uM, replicate 1
[10] = 48 h, 1 µM, compound concentration 1 uM, replicate 2
[11] = 48 h, 10 µM, compound concentration 10 uM, replicate 1
[12] = 48 h, 10 µM, compound concentration 10 uM, replicate 2
[13] = 6 h, replicate number 2, timepoint 6 hours
[14] = 12 h, replicate number 1, timepoint 12 hours
[15] = 18 h, replicate number 1, timepoint 18 hours
[16] = 24 h, replicate number 1, timepoint 24 hours

Nc1nc2c(c(N3CCNCC3)n1)CCC1=C2[C@@H]2CCCC[C@@H]2O1
Population Apoptotic (%) (Fibroblast; [1]): 67%
Population Fragmented Nuclei (%) (Fibroblast; [1]): 37%
Population Healthy Nuclei (%) (Fibroblast; [1]): 42%
Population Hoechst High Intensity Objects (%) (Fibroblast; [1]): 15%
Population Membrane Permeable-Phenotype (%) (Fibroblast; [1]): 10%
Population Mitochondria Different-Phenotype (%) (Fibroblast; [1]): 1%
Population Mitotic Cells (%) (Fibroblast; [1]): 32%
Population Normal (%) (Fibroblast; [1]): 84%
Population Pyknosed Nuclei (%) (Fibroblast; [1]): 20%
Population Tubulin-Different-Phenotype (%) (Fibroblast; [1]): 20%
Total Cell Count (Fibroblast; [1]): 182
Population Apoptotic (%) (Fibroblast; [2]): 0%
Population Fragmented Nuclei (%) (Fibroblast; [2]): 20%
Population Healthy Nuclei (%) (Fibroblast; [2]): 61%
Population Membrane Permeable-Phenotype (%) (Fibroblast; [2]): 8%
Population Mitochondria Different-Phenotype (%) (Fibroblast; [2]): 27%
Population Mitotic Cells (%) (Fibroblast; [2]): 100%
Population Pyknosed Nuclei (%) (Fibroblast; [2]): 18%
Population Tubulin-Different-Phenotype (%) (Fibroblast; [2]): 21%
Total Cell Count (Fibroblast; [2]): 71
Population Apoptotic (%) (Fibroblast; [3]): 56%
Population Fragmented Nuclei (%) (Fibroblast; [3]): 22%
Population Healthy Nuclei (%) (Fibroblast; [3]): 34%
Population Hoechst High Intensity Objects (%) (Fibroblast; [3]): 42%
Population Membrane Permeable-Phenotype (%) (Fibroblast; [3]): 4%
Population Mitochondria Different-Phenotype (%) (Fibroblast; [3]): 13%
Population Mitotic Cells (%) (Fibroblast; [3]): 43%
Population Normal (%) (Fibroblast; [3]): 57%
Population Pyknosed Nuclei (%) (Fibroblast; [3]): 43%
Population Tubulin-Different-Phenotype (%) (Fibroblast; [3]): 52%
Total Cell Count (Fibroblast; [3]): 220
Population Apoptotic (%) (Fibroblast; [4]): 27%
Population Fragmented Nuclei (%) (Fibroblast; [4]): 9%
Population Healthy Nuclei (%) (Fibroblast; [4]): 68%
Population Hoechst High Intensity Objects (%) (Fibroblast; [4]): 3%
Population Membrane Permeable-Phenotype (%) (Fibroblast; [4]): 25%
Population Mitochondria Different-Phenotype (%) (Fibroblast; [4]): 87%
Population Mitotic Cells (%) (Fibroblast; [4]): 72%
Population Normal (%) (Fibroblast; [4]): 96%
Population Pyknosed Nuclei (%) (Fibroblast; [4]): 21%
Population Tubulin-Different-Phenotype (%) (Fibroblast; [4]): 92%
Total Cell Count (Fibroblast; [4]): 106
Population Apoptotic (%) (Fibroblast; [5]): 55%
Population Fragmented Nuclei (%) (Fibroblast; [5]): 30%
Population Healthy Nuclei (%) (Fibroblast; [5]): 50%
Population Hoechst High Intensity Objects (%) (Fibroblast; [5]): 24%
Population Membrane Permeable-Phenotype (%) (Fibroblast; [5]): 21%
Population Mitochondria Different-Phenotype (%) (Fibroblast; [5]): 2%
Population Mitotic Cells (%) (Fibroblast; [5]): 44%
Population Normal (%) (Fibroblast; [5]): 75%
Population Pyknosed Nuclei (%) (Fibroblast; [5]): 19%
Population Tubulin-Different-Phenotype (%) (Fibroblast; [5]): 47%
Total Cell Count (Fibroblast; [5]): 198
Population Apoptotic (%) (Fibroblast; [6]): 20%
Population Fragmented Nuclei (%) (Fibroblast; [6]): 22%
Population Healthy Nuclei (%) (Fibroblast; [6]): 57%
Population Hoechst High Intensity Objects (%) (Fibroblast; [6]): 8%
Population Membrane Permeable-Phenotype (%) (Fibroblast; [6]): 6%
Population Mitochondria Different-Phenotype (%) (Fibroblast; [6]): 20%
Population Mitotic Cells (%) (Fibroblast; [6]): 80%
Population Normal (%) (Fibroblast; [6]): 91%
Population Pyknosed Nuclei (%) (Fibroblast; [6]): 20%
Population Tubulin-Different-Phenotype (%) (Fibroblast; [6]): 16%
Total Cell Count (Fibroblast; [6]): 82
Population Apoptotic (%) (Fibroblast; [7]): 57%
Population Fragmented Nuclei (%) (Fibroblast; [7]): 20%
Population Healthy Nuclei (%) (Fibroblast; [7]): 36%
Population Hoechst High Intensity Objects (%) (Fibroblast; [7]): 45%
Population Membrane Permeable-Phenotype (%) (Fibroblast; [7]): 12%
Population Mitochondria Different-Phenotype (%) (Fibroblast; [7]): 16%
Population Mitotic Cells (%) (Fibroblast; [7]): 42%
Population Normal (%) (Fibroblast; [7]): 55%
Population Pyknosed Nuclei (%) (Fibroblast; [7]): 43%
Population Tubulin-Different-Phenotype (%) (Fibroblast; [7]): 43%
Total Cell Count (Fibroblast; [7]): 240
Population Apoptotic (%) (Fibroblast; [8]): 33%
Population Fragmented Nuclei (%) (Fibroblast; [8]): 8%
Population Healthy Nuclei (%) (Fibroblast; [8]): 46%
Population Hoechst High Intensity Objects (%) (Fibroblast; [8]): 2%
Population Membrane Permeable-Phenotype (%) (Fibroblast; [8]): 22%
Population Mitochondria Different-Phenotype (%) (Fibroblast; [8]): 79%
Population Mitotic Cells (%) (Fibroblast; [8]): 66%
Population Normal (%) (Fibroblast; [8]): 97%
Population Pyknosed Nuclei (%) (Fibroblast; [8]): 45%
Population Tubulin-Different-Phenotype (%) (Fibroblast; [8]): 69%
Total Cell Count (Fibroblast; [8]): 109
Population Apoptotic (%) (Fibroblast; [9]): 71%
Population Fragmented Nuclei (%) (Fibroblast; [9]): 44%
Population Healthy Nuclei (%) (Fibroblast; [9]): 45%
Population Hoechst High Intensity Objects (%) (Fibroblast; [9]): 34%
Population Membrane Permeable-Phenotype (%) (Fibroblast; [9]): 10%
Population Mitochondria Different-Phenotype (%) (Fibroblast; [9]): 1%
Population Mitotic Cells (%) (Fibroblast; [9]): 28%
Population Normal (%) (Fibroblast; [9]): 65%
Population Pyknosed Nuclei (%) (Fibroblast; [9]): 10%
Population Tubulin-Different-Phenotype (%) (Fibroblast; [9]): 22%
Total Cell Count (Fibroblast; [9]): 296
Population Apoptotic (%) (Fibroblast; [10]): 41%
Population Fragmented Nuclei (%) (Fibroblast; [10]): 34%
Population Healthy Nuclei (%) (Fibroblast; [10]): 56%
Population Membrane Permeable-Phenotype (%) (Fibroblast; [10]): 13%
Population Mitochondria Different-Phenotype (%) (Fibroblast; [10]): 2%
Population Mitotic Cells (%) (Fibroblast; [10]): 58%
Population Pyknosed Nuclei (%) (Fibroblast; [10]): 9%
Population Tubulin-Different-Phenotype (%) (Fibroblast; [10]): 36%
Total Cell Count (Fibroblast; [10]): 204
Population Apoptotic (%) (Fibroblast; [11]): 41%
Population Fragmented Nuclei (%) (Fibroblast; [11]): 20%
Population Healthy Nuclei (%) (Fibroblast; [11]): 50%
Population Hoechst High Intensity Objects (%) (Fibroblast; [11]): 49%
Population Membrane Permeable-Phenotype (%) (Fibroblast; [11]): 6%
Population Mitochondria Different-Phenotype (%) (Fibroblast; [11]): 11%
Population Mitotic Cells (%) (Fibroblast; [11]): 58%
Population Normal (%) (Fibroblast; [11]): 50%
Population Pyknosed Nuclei (%) (Fibroblast; [11]): 29%
Population Tubulin-Different-Phenotype (%) (Fibroblast; [11]): 58%
Total Cell Count (Fibroblast; [11]): 244
Population Apoptotic (%) (Fibroblast; [12]): 38%
Population Fragmented Nuclei (%) (Fibroblast; [12]): 27%
Population Healthy Nuclei (%) (Fibroblast; [12]): 49%
Population Hoechst High Intensity Objects (%) (Fibroblast; [12]): 47%
Population Membrane Permeable-Phenotype (%) (Fibroblast; [12]): 9%
Population Mitochondria Different-Phenotype (%) (Fibroblast; [12]): 10%
Population Mitotic Cells (%) (Fibroblast; [12]): 61%
Population Normal (%) (Fibroblast; [12]): 52%
Population Pyknosed Nuclei (%) (Fibroblast; [12]): 23%
Population Tubulin-Different-Phenotype (%) (Fibroblast; [12]): 52%
Total Cell Count (Fibroblast; [12]): 215
Growth Rate (HEK-293T; 0 h, replicate number 1, timepoint 0 hours): 0
Growth Rate (HEK-293T; 6 h, replicate number 1, timepoint 6 hours): 1
Growth Rate (HEK-293T; [13]): 0
Growth Rate (HEK-293T; [14]): 1
Growth Rate (HEK-293T; 12 h, replicate number 2, timepoint 12 hours): 0
Growth Rate (HEK-293T; [15]): 0
Growth Rate (HEK-293T; [16]): 0
Growth Rate (U2OS; 0 h, replicate number 2, timepoint 0 hours): 0
Growth Rate (U2OS; [13]): 1
Growth Rate (U2OS; [14]): 1
Growth Rate (U2OS; [15]): 1
Growth Rate (U2OS; [16]): 1

Reference: ChEMBL document CHEMBL4689842, “EUbOPEN Chemogenomics Library wave 1” (2021)
